Compound activity as filed in PubChem BioAssay.
FXIIa inh 1536: factor XIIa (human) inhibition; P00748; purified FXIIa, Boc-QGR-AMC fluorogenic substrate, 2 h; inhibition, % at 5 µM; 220,000 compounds, 0.3% hits; in the data active = inhibition above about 40%;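 note: 0% = enzyme with no compound and 100% = blank without enzyme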
Target sequence (P00748 20-372 limits assumed): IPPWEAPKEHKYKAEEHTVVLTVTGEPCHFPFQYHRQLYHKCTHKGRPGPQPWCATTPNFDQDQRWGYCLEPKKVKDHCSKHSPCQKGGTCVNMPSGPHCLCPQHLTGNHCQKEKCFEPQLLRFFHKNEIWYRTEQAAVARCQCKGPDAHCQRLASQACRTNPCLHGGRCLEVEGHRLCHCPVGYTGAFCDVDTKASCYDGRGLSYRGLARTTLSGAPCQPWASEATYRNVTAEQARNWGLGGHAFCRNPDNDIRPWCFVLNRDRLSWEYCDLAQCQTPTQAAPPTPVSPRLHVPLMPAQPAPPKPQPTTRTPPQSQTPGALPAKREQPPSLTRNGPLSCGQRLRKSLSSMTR
Target sequence (P00748 373-615 limits assumed): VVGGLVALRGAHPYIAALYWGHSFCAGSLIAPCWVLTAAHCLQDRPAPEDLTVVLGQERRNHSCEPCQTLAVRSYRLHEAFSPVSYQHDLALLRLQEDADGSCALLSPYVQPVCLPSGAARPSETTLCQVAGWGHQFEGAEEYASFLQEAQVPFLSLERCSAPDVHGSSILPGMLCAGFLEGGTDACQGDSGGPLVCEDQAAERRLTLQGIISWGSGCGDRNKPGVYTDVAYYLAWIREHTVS
Thrombin inh: inhibitors of human thrombin; alpha-thrombin, Boc-VPR-AMC fluorogenic substrate cleavage; inhibition, % at 5 µM; 220,000 compounds, 0.26% hits; AID 1046;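 active = inhibition at or above 40%; inactive = inhibition below 40%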;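 note: 0% = enzyme with no compound and 100% = wells without enzyme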
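Material: human alpha-thrombin protein. Incubation: reaction at ambient temperature. Technique: fluorescence of released AMC, ex 355 nm, em 460 nm. Control set: no-compound enzyme wells and no-enzyme blanks. Also added: Boc-VPR-AMC substrate, 15 µM final. Buffer or medium: pH 7.5 Tris (50 mM) with NaCl 150 mM, Tween 20 0.05%.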
PERK inh: blocks human PERK kinase; Q9NZJ5; CHO PERK-DD fusion, SEAP luminescence translation reporter; inhibition, % at 5.6 µM; 220,000 compounds, 0.17% hits;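 active = inhibition above the mean inhibition of all tested compounds plus 3 SD, set separately per screening campaign, cut at about 2.9% in these data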;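 note: PERK kinase domain activated by AP20187 dimerizer at 100 nM; 0% = DMSO with dimerizer and 100% = rapamycin at 8.4 µM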
Furin inhibitor: blocks human furin protease activity; P09958; AID 463115; purified furin, fluorogenic substrate cleavage; 220,000 compounds, 0.061% hits; inhibition, % at 20 µM or 30 µM; in the data active = inhibition above about 25%
FXIa inh: inhibitors of human coagulation factor XIa | P03951 | purified FXIa, Boc-Glu-Ala-Arg-AMC fluorogenic substrate | inhibition, % at 5 µM | 220,000 compounds, 0.14% hits;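 active = inhibition of at least 40%; inactive = inhibition below 40%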;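 note: fluorescence of freed AMC excited at 355 nm; 0% = enzyme without compound and 100% = no enzyme blank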
KLK5 inh: blocks human kallikrein 5 protease activity; recombinant hK5, fluorogenic AMC substrate cleavage; inhibition, % at 5 µM; 210,000 compounds, 0.59% hits; AID 873;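 active = inhibition of 40% or more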;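 note: 0% = enzyme controls without compound and 100% = no-enzyme blanks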
* hit, by the source's call; . = no result shown. Compounds with a hit are over-represented: about 1.2% of the library has one in this group of screens.

SMILES | FXIIa inh 1536 | Thrombin inh | PERK inh | Furin inhibitor | FXIa inh | KLK5 inh
CCOC(=O)C1=C(C)OC(N)=C(C#N)C1c1cc(OC)c2c(c1)OCO2 (stereo not given) | 0 | -7 | 0 | -18 | -5 | -12
CCOC(=O)c1sc(=NC(=O)/C=C/c2ccccc2)n(C)c1C | 4 | -10 | 2 | -17 | 1 | 0
CCc1ccc(NC(=O)C(C)n2nc(C)c([N+](=O)[O-])c2C)cc1 (stereo not given) | 2 | -7 | 0 | -18 | 1 | 2
O=C1CC(N2CCN(Cc3ccccc3)CC2)C(=O)N1CCc1ccccc1 (stereo not given) | 15 | 4 | -1 | -16 | -6 | -5
Cc1ccc2cccc(OCC(=O)N3CC(C)CC(C)C3)c2n1 (stereo not given) | 5 | 0 | 1 | -23 | -5 | -7
COc1cc(S(=O)(=O)N2CCN(C(=O)c3ccccc3F)CC2)c(OC)cc1NC(C)=O | 16 | 10 | 1 | -22 | 16 | 47*
Nc1cnccc1C(=O)O | 2 | 3 | 0 | -18 | -6 | -6
CCOC(=O)C1=C(C)Nc2[nH]c(=O)[nH]c(=O)c2C1c1cccs1 (stereo not given) | 12 | 3 | 1 | -4 | 8 | -7
O=C(Cc1cccs1)NCc1ccncc1 | 16 | 4 | 3.0* | -16 | 3 | -4
Cc1ccc(C)c(OCC(=O)Nc2cc(C(=O)O)cc(C(=O)O)c2)c1 | 4 | -1 | 3.4* | -23 | -1 | .
CCN(C(=O)Cc1cccs1)c1nnc(-c2cccnc2)s1 | 6 | 14 | 0 | -23 | -5 | 44*
NC(=O)C1CCN(CC(=O)Nc2cccnc2Cl)CC1 | 7 | -6 | 1 | -29 | -4 | .
O=C(COc1ccccc1)Nc1ccc(Cl)cn1 | 5 | -6 | -1 | -16 | -2 | -4
CS(=O)(=O)c1ccc2nc(NC(=O)C3COc4ccccc4O3)sc2c1 (stereo not given) | 17 | 18 | -1 | -19 | 3 | 156*
Cc1cccc(N2CCN(C3=NC(=O)C(=C4CCCCC4)S3)CC2)c1 | -3 | 1 | -1 | -3 | -5 | 120*
CCC(C)[C@H](NC(=O)Nc1ccc(C(C)=O)cc1)C(=O)OC (stereo not given in full) | 44* | 1 | 0 | -5 | 24 | 2
Cc1cccc(Cc2ccc(Cl)nn2)c1 | 6 | -6 | 1 | -25 | -1 | -1
O=C(Cn1nnc(-c2cccc(C(F)(F)F)c2)n1)N1CCOCC1 | 17 | 33 | 1 | -19 | 23 | 51*
COc1ccccc1-n1cc(C(=O)NCC(=O)N2CCN(c3ccccc3)CC2)c2ccccc2c1=O | 8 | -1 | -1 | -4 | 0 | -2
Cc1ccc(OCC(=O)N2CCN(C(=O)CCC3CCCC3)CC2)cc1 | 11 | -2 | -1 | -22 | 5 | 18
COC(=O)[C@@H]1C[C@H]2CC[C@H](O)C[C@H]2N1Cc1ccc(Cl)cc1 | 5 | 1 | . | -11 | 1 | 4
Cc1ccc(NC2=NCC(=O)N2C2CCCC2)c(C)c1 | 26 | 22 | 0 | -13 | 12 | 112*
CC(=O)c1cnn(-c2ccc(Cl)c(Cl)c2Cl)c1C | 3 | -1 | 2 | -22 | 8 | 1
Cc1ccc(CCNC(=O)C2CCCN(C(=O)c3cc4sccc4n3C)C2)cc1 (stereo not given) | 7 | 28 | -1 | -26 | 9 | 47*
O=C(Nc1cc([N+](=O)[O-])ccc1N1CCOCC1)c1ccco1 | 16 | 29 | 0 | 2 | 43* | 21
SMILES | FXIIa inh 1536 | Thrombin inh | PERK inh | Furin inhibitor | FXIa inh | KLK5 inh
O=C(O)c1nn(-c2ccccc2-c2n[nH]c(=O)[nH]c2=O)c(=O)[nH]c1=O | 1 | -3 | 1 | -21 | -2 | 1
C=CCn1c(SCC(=O)N2CCN(c3ccccc3)CC2)nnc1-c1ccco1 | 4 | -3 | -2 | 5 | -1 | -3
O=C(N/N=C/c1ccccc1)c1cc(=O)[nH]c2ccccc12 | -1 | -9 | -1 | -5 | -13 | 16
NC(=O)N\N=C/C=C/C=C/c1ccc(F)cc1 | 2 | -7 | 0 | -18 | 2 | 9
O=C(COC(=O)CCOc1ccccc1)Nc1ccc(Cl)cn1 | 0 | 48* | 0 | -17 | -11 | -28
COc1ccc(-c2[nH]ncc2CN2CCCOc3c(cccc3OC)C2)c(OC)c1 | 15 | 3 | 0 | -10 | 5 | 7
COC(=O)Cc1ccc(NC(=S)NNC(=O)C2CC2)cc1 | 9 | -5 | 3.6* | -12 | 1 | -1
COC(=O)c1ccccc1NC(=O)N1CCCC1 | 11 | 4 | 1 | -19 | -1 | -5
CN(C)c1ccc(/C=N/NC(=O)c2ccccn2)cc1 | 2 | -5 | 1 | 10 | 1 | 3
CCCSc1nnc(NC(=O)Nc2ccc(C)cc2)s1 | -1 | -8 | 0 | -11 | -5 | 52*
CC1CCN(c2ccc(NC(=O)c3cccnc3)cc2)CC1 | -8 | -15 | 2 | 25* | 4 | 5
Cc1ccc(S(=O)(=O)N/N=C\c2cn(-c3ccccc3)nc2-c2ccccc2)cc1 | 5 | -1 | 0 | -3 | -1 | -5
CCc1nnc(NC(=O)CCC(=O)N2CCN(CCc3ccccc3)CC2)s1 | 8 | -7 | . | . | 4 | -7
Cc1cc(C)cc(N2CCCn3c2nc2c3c(=O)n(CC(=O)OCc3ccccc3)c(=O)n2C)c1 | 16 | 8 | 0 | -13 | 1 | 5
C=CCOc1ccc(CNC(C)(C)CO)cc1OC | 7 | -4 | 0 | -11 | 2 | 18
COC(=O)CC1C(=O)NCCN1C(=S)Nc1cccc(C)c1 (stereo not given) | 45* | -3 | 0 | -2 | 35 | -21
C/C(=C\c1ccccc1)C(=O)NCCCn1ccnc1 | 3 | -5 | 1 | -26 | -1 | 1
CCOC(=O)c1c(-c2ccc(C)cc2)csc1NC(=O)CCN1CCOCC1 | 11 | 42* | -1 | -13 | 6 | 23
COc1ccc(CNc2nc(-c3cccnc3)nn2C(=O)CC(C)C)cc1 | 5 | 95* | 0 | -30 | -5 | -1
Cc1ccc(C)c(C(=O)c2c(C)nc3sccn23)c1 | 26 | 22 | 0 | -8 | 4 | 44*
COC(=O)c1ccc(OCCOc2ccc(C(=O)OC)cc2)cc1 | -13 | -5 | 3.5* | -26 | 7 | -7
CCCn1cc(C(=O)OCC)c(=O)c2cc(F)c(F)cc21 | 31 | 4 | 0 | -5 | 65* | 23
CC(C)Cn1c(-c2ccccc2)nc2ccccc2c1=O | 42* | 1 | -1 | 5 | 32 | -3
O=C(N/N=C\c1cccc([N+](=O)[O-])c1O)C1COc2ccccc2O1 (stereo not given) | 0 | 16 | 0 | -10 | 5 | 55*
